# Results gathered from unrelated publications.
# Protocols differ between the studies behind these lines.
# Target: Serine/threonine-protein kinase PknB (pknB, Mycobacterium tuberculosis, UniProt P9WI81)
SMILES,assay,conditions,remaining binding
CS(=O)(=O)N1CCCC(NC(=O)[C@H](CCC2CCCCC2)NC(=O)c2ccc(CNc3ncnc4c3nnn4-c3ccccc3)cc2)C1 (stereo partly drawn),"cell-free assay, competition with immobilised ligand",0.1 µM,90%
C=CC(=O)N1CCC(C(=O)NCC(=O)N2CCN(c3nc(-c4cnc(N)nc4C(F)F)nc(N4CCOCC4)n3)CC2)CC1,"binding, competition with immobilised ligand",1 µM,67%
O=C(NCC1CCOCC1)c1n[nH]cc1NC(=O)c1c(F)cccc1F,"binding, competition with immobilised ligand",1 µM,99%
CCN1CCN(Cc2ccc(C(=O)Nc3ccc(C)c(Oc4ccc5c(c4)CC(=O)N5)c3)cc2C(F)(F)F)CC1,"binding, competition with immobilised ligand",1 µM,100%
Cc1c(NC(=O)c2cc(C(N)=O)nc3cc(F)ccc23)c(C(F)(F)F)nn1Cc1ccc(C#N)cc1,"cell-free assay, competition with immobilised ligand",1 µM,78%
COc1cnc(Nc2cccc(S(N)(=O)=O)c2)nc1N1CCN(c2ccccc2)CC1,"binding, competition with immobilised ligand",1 µM,99%
COc1cc(-c2cn(C3CCc4c(F)cccc4N(CC(F)(F)F)C3=O)nn2)ccc1-n1cnc(C)c1 (stereo not drawn),"cell-free assay, competition with immobilised ligand",1 µM,82%
c1cnn2ncc(-c3ccnc(N4CCC45COC5)n3)c2c1,binding,1 µM,79%
CC1=C(C#N)C(c2ccc3c(c2)c(NC(=O)c2ccccc2C)nn3C)C(C#N)=C(C)N1,"cell-free assay, competition with immobilised ligand",1 µM,97%
CN(CCCC(F)(F)F)c1nccc(-c2cnn3ncccc23)n1,binding,1 µM,89%
COc1cnc(Nc2cccc(S(N)(=O)=O)c2)nc1N1CCN(c2ccccc2)C(=O)C1,"binding, competition with immobilised ligand",1 µM,86%
COc1ccnn2ncc(-c3ccnc(N(C)C)n3)c12,binding,1 µM,100%
Nc1ncc2c(n1)-c1c([nH]c3ccc(C#CC4CC4)cc13)CCCC2,"binding, competition with immobilised ligand",1 µM,90%
O=C(Nc1cccnn1)N1CCC(=Cc2cccc(Oc3ccc(C(F)(F)F)cn3)c2)CC1,"cell-free assay, competition with immobilised ligand",1 µM,95%
N[C@@H]1CCN(c2nccc(-c3cnn4ncccc34)n2)C1,binding,1 µM,100%
